ChEMBL document CHEMBL1126896, “Preparation and anti-HIV activity of O-acylated heparin and dermatan sulfate derivatives with low anticoagulant effect” (J Med Chem, 1993)

Experiments:
[1] = system: HuT78; experiment: Giant-cell formation between persistently HIV-1 infected HUT-78 cells and uninfected MOLT-4 cells; assay type: functional, cell-based; conditions: hut78
In short: (§1)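 MOLT-4 cells were co-cultured with an equal number of HUT-78 cells persistently infected with HIV-1 IIIB or HIV-2 ROD, with varying compound concentrations. Syncytia were counted by flow cytofluorography after 24 h. EC50 is the concentration giving 50% protection against giant-cell formation.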

[2] = system: HuT78; experiment: Giant-cell formation between persistently HIV-2 infected HUT-78 cells and uninfected MOLT-4 cells; assay type: functional, cell-based; conditions: hut78; in short: as §1
[3] = system: MT4; experiment: Effective concentration to achieve 50% protection of MT-4 cells against the cytopathic effect of HIV-2; assay type: functional, cell-based; conditions: mt4
[4] = system: MT4; experiment: Selectivity index for CC50 (cytotoxic concentration based on reduction of viability of mock-infected MT-4 cells) to that of EC50 against HIV-2; assay type: functional
In short: (§2)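 MT-4 cells at 3 × 10^5 cells/mL were infected with HIV-1 IIIB or HIV-2 ROD at 100 CCID50/mL, or mock-infected, alongside serial compound dilutions. Viability was read by MTT after 5 days at 37 °C. CC50 comes from mock-infected cells and EC50 from protection against cytopathicity. Index = CC50/EC50.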

[5] = In vitro anticoagulant activity determined by clotting test of activated partial thromboplastin time (APTT) on a pool of human plasma; assay type: functional
In short: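 Activated partial thromboplastin time clotting test on pooled human plasma, run on an automatic coagulometer. Activities were calculated according to the European Pharmacopoeia.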

[6] = system: MT4; experiment: Effective concentration to achieve 50% protection of MT-4 cells against the cytopathic effect of HIV-1; assay type: functional, cell-based; conditions: mt4
[7] = system: MT4; experiment: Selectivity index for CC50 (cytotoxic concentration based on the reduction of the viability of mock-infected MT-4 cells) to that of EC50 against HIV-1; assay type: functional; in short: as §2

Row | Structure (SMILES) | EC50 [1] | EC50 [2] | EC50 [3] | Selectivity index [4] | APTT [5] | EC50 [6] | Selectivity index [7]
1 | CCCCCC(=O)OC/C(=C\C(=O)[O-])OC1OC(COS(=O)(=O)[O-])C(OC2OC(C(=O)[O-])C(OC3OC(COS(=O)(=O)[O-])C(OC4OC(C(=O)[O-])C(OC5OC(CS(=O)(=O)[O-])C(O)C(OC(=O)CCCCC)C5NS(=O)(=O)[O-])C(OC(=O)CCCCC)C4OS(=O)(=O)[O-])C(OC(=O)CCCCC)C3NS(=O)(=O)[O-])C(OC(=O)CCCCC)C2OS(=O)(=O)[O-])C(OC(=O)CCCCC)C1NS(=O)(=O)[O-].[Na+].[Na+].[Na+].[Na+].[Na+].[Na+].[Na+].[Na+].[Na+].[Na+].[Na+] (stereo in doubt; 3g) | 6 µg/mL | 75 µg/mL | 0.8 µg/mL | >650 | – | – | –
2 | CCCC(=O)OC/C(=C\C(=O)[O-])O[C@H]1O[C@H](COS(=O)(=O)[O-])[C@@H](O[C@@H]2O[C@@H](C(=O)[O-])[C@@H](O[C@H]3O[C@H](COS(=O)(=O)[O-])[C@@H](O[C@@H]4O[C@@H](C(=O)[O-])[C@@H](O[C@H]5O[C@H](CS(=O)(=O)[O-])[C@@H](O)[C@H](OC(=O)CCC)[C@H]5NS(=O)(=O)[O-])[C@H](OC(=O)CCC)[C@H]4OS(=O)(=O)[O-])[C@H](OC(=O)CCC)[C@H]3NS(=O)(=O)[O-])[C@H](OC(=O)CCC)[C@H]2OS(=O)(=O)[O-])[C@H](OC(=O)CCC)[C@H]1NS(=O)(=O)[O-].[Na+].[Na+].[Na+].[Na+].[Na+].[Na+].[Na+].[Na+].[Na+].[Na+].[Na+] (stereo in doubt; 4h) | 7.5 µg/mL | – | 0.23 µg/mL | >2174 | 9.7 IU mg-1 | 0.28 µg/mL | >1786
3 | CCCC(=O)OC/C(=C\C(=O)[O-])O[C@H]1O[C@H](COS(=O)(=O)[O-])[C@@H](O[C@@H]2O[C@@H](C(=O)[O-])[C@@H](O[C@H]3O[C@H](COS(=O)(=O)[O-])[C@@H](O[C@@H]4O[C@@H](C(=O)[O-])[C@@H](O[C@H]5O[C@H](CS(=O)(=O)[O-])[C@@H](O)[C@H](OC(=O)CCC)[C@H]5NS(=O)(=O)[O-])[C@H](OC(=O)CCC)[C@H]4OS(=O)(=O)[O-])[C@H](OC(=O)CCC)[C@H]3NS(=O)(=O)[O-])[C@H](OC(=O)CCC)[C@H]2OS(=O)(=O)[O-])[C@H](OC(=O)CCC)[C@H]1NS(=O)(=O)[O-].[Na+].[Na+].[Na+].[Na+].[Na+].[Na+].[Na+].[Na+].[Na+].[Na+].[Na+] (stereo in doubt; 4i) | 2.1 µg/mL | – | 0.16 µg/mL | >2941 | 16.8 IU mg-1 | 0.27 µg/mL | >1852
4 | CCCC(=O)OC/C(=C\C(=O)[O-])O[C@H]1O[C@H](COS(=O)(=O)[O-])[C@@H](O[C@@H]2O[C@@H](C(=O)[O-])[C@@H](O[C@H]3O[C@H](COS(=O)(=O)[O-])[C@@H](O[C@@H]4O[C@@H](C(=O)[O-])[C@@H](O[C@H]5O[C@H](CS(=O)(=O)[O-])[C@@H](O)[C@H](OC(=O)CCC)[C@H]5NS(=O)(=O)[O-])[C@H](OC(=O)CCC)[C@H]4OS(=O)(=O)[O-])[C@H](OC(=O)CCC)[C@H]3NS(=O)(=O)[O-])[C@H](OC(=O)CCC)[C@H]2OS(=O)(=O)[O-])[C@H](OC(=O)CCC)[C@H]1NS(=O)(=O)[O-].[Na+].[Na+].[Na+].[Na+].[Na+].[Na+].[Na+].[Na+].[Na+].[Na+].[Na+] (stereo in doubt; 4k) | 2 µg/mL | – | 0.26 µg/mL | >1923 | 29.3 IU mg-1 | 0.51 µg/mL | >980
